# Assay results as given in paper PMC9385543 (International Journal for Parasitology: Drugs and Drug …, 2022).
# Read-outs that look alike come from different tables or passages of the source.
# What was measured:
# horse RBCs = assay: In vitro haemolytic assay; type: cell-based
# Theileria equi [1] = assay: In vitro growth inhibitory assay of Theileria equi in MASP culture; type: cell-based; conditions: for in vitro growth inhibition versus control well: p < 0.05; for morphological changes observed in treated parasites: in vitro treatment, at 96 h, Giemsa-stained smears; for IC50: read-out: IC50 value for growth inhibition of T. equi
# Method in brief: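 T. equi-infected horse RBCs from MASP culture, diluted to 1% parasitaemia with uninfected ELISA-negative horse RBCs. Medium: M199 with 40% equine serum, antibiotics and 200 μM hypoxanthine. Test compounds at 1–200 μM or 125–1000 nM, triplicate wells, 96 h at 37 °C under 5% CO2/3% O2; drug medium renewed every 24 h. Percent parasitaemia followed over time; IC50 by curve fitting; two-way ANOVA with Bonferroni (p < 0.05).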
# Theileria equi [2] = assay: Viability test; type: cell-based
# Method in brief: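 After 96 h exposure in the growth assay, treated or untreated infected RBCs were moved into drug-free complete medium with fresh uninfected horse RBCs. Cultured a further 72 h at 37 °C under micro-aerophilic gas, with medium replaced every 24 h. Parasite recrudescence/viability was scored on Giemsa-stained blood smears.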
# horse PBMCs = assay: In vitro cytotoxicity assay; type: cell-based
# [3] = In vitro cytotoxicity assay; type: cell-based, horse; conditions: horse, PHA-stimulated horse PBMCs
# [4] = 48 h, 72 h and 96 h, 250 nM–1000 nM
SMILES,"haemolytic activity on horse RBCs (horse RBCs; 10 μM–2000 μM, 90 min) [%]","in vitro growth inhibition versus control well (Theileria equi [1]; 24 h, 500, 750 and 1000 nM)",in vitro growth inhibition versus control well (Theileria equi [1]; [4]),morphological changes observed in treated parasites (Theileria equi [1]),IC50 (Theileria equi [1]; 96 h of culture) [µM],parasite multiplication in the viability test (Theileria equi [2]; after 96 h treatment with 750 nM and 1000 nM),Specific selective index (SSI) with respect to host's RBC (horse RBCs; CC50 on horse RBCs / IC50 on T. equi),Specific selective index (SSI) with respect to host's PBMC (horse PBMCs; CC50 on horse PBMCs / IC50 on T. equi),"cytotoxicity to horse PBMCs (horse PBMCs; highest concentration 1000 μM, 24 h)",CC50 at 24 h [3] [µM],"in vitro growth inhibition versus control well (Theileria equi [1]; 24 h, 100 μM and 200 μM)","in vitro growth inhibition versus control well (Theileria equi [1]; 48 h, 72 h and 96 h, 5 μM–200 μM)","IC50 (Theileria equi [1]; Theileria equi, 96 h) [µM]",parasite multiplication in the viability test (Theileria equi [2]; after 96 h treatment with 50 μM–200 μM),haemolytic activity on horse RBCs (horse RBCs; highest concentration of 2000 μM),"in vitro growth inhibition versus control well (Theileria equi [1]; 24 h, 750 and 1000 nM)",parasite multiplication in the viability test (Theileria equi [2]; after 96 h treatment with 500 nM–1000 nM)
"CCCCCCCCCC[N+](C)(C)C.[Br-] [DTAB, Decyl trimethyl ammonium bromide]",< 3,significant difference,significant (p < 0.05) growth inhibition,"devoid of internal structures, showing pycnotic and degenerative appearances",0.558,failed to multiply further,–,–,–,–,–,–,–,–,–,–,–
"C[N+](C)(C)CCCCCCCCCC[N+](C)(C)C [DMB, Decamethonium bromide]",< 3,–,–,"devoid of internal structures, showing pycnotic and degenerative appearances",–,–,16035.38,514.50,less than 10%,7200,significant difference,significant (p < 0.05) growth inhibition,14,failed to multiply further,–,–,–
"CCCCCCCCCCCC[N+](C)(C)C.[Br-] [DDTAB, dodecyl trimethyl ammonium bromide]",–,–,significant (p < 0.05) growth inhibition,"devoid of internal structures, showing pycnotic and degenerative appearances",0.47,–,–,–,–,–,–,–,–,–,more,significant difference,failed to multiply further
